Reference: ChEMBL document CHEMBL2086252, “Syntheses and evaluation of anticonvulsant activity of novel branched alkyl carbamates” (J Med Chem, 2012)
Calls of active or inactive are those of the source. The calls are words filed in the database; no cut-off is given here.

Experiments:
[1] = Neurotoxicity in po dosed Sprague-Dawley albino rat assessed as minimal motor impairment by rotarod test; assay type: toxicity, organism-based; settings: in vivo
Summary of the method: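 Rats dosed orally; 4 rats per time point after dosing. Neurotoxicity was scored as motor impairment or sedation and reported as number of animals affected over number tested.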

[2] = test system: Rattus norvegicus; assay: Neurotoxicity in pilocarpine-induced status epilepticus Sprague-Dawley albino rat model assessed as minimal motor impairment at 30 mg/kg, ip after 0.25 hr by rotarod test; assay type: toxicity, organism-based; design: dose 30 mg/kg, route intraperitoneal; settings: in vivo
Summary of the method: (§1)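 Rat pilocarpine status epilepticus model: test carbamate given at 0 or 30 min after the first observed Racine stage 3 motor seizure, which marks SE onset. Neurotoxicity was scored within the same model.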

[3] = test system: Rattus norvegicus; assay: Anticonvulsant activity in Sprague-Dawley albino rat assessed as protection against pilocarpine-induced status epilepticus at 65 mg/kg, ip; assay type: functional, organism-based; design: dose 65 mg/kg
Summary of the method: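 Pilocarpine status epilepticus model in rats. Number and severity of convulsive seizures were observed behaviourally.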

[4] = test system: Mus musculus; assay: Anticonvulsant activity in ip dosed albino CF-1 mouse assessed as protection against 6 Hz psychomotor seizure; assay type: functional; settings: albino CF-1, ip
Summary of the method: (§2)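 Quantitative testing: rats dosed orally or ip in MES and scMet tests, and mice dosed ip, including the 6 Hz (32 mA) psychomotor seizure test. ED50 and TD50 were reported in mg/kg with ranges in parentheses. Protective index was calculated as TD50/ED50.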

[5] = test system: Rattus norvegicus; assay: Neurotoxicity in pilocarpine-induced status epilepticus Sprague-Dawley albino rat model assessed as minimal motor impairment at 30 mg/kg, ip after 0.5 hrs by rotarod test; assay type: toxicity, organism-based; design: dose 30 mg/kg, route intraperitoneal; settings: in vivo; summary of the method: as §1
[6] = Neurotoxicity in ip dosed albino CF1 mouse assessed as minimal motor impairment by rotarod test; assay type: toxicity, organism-based; settings: in vivo; summary of the method: as §2
[7] = test system: Mus musculus; assay: Protective index, ratio of TD50 for ip dosed albino CF1 mouse by rotarod test to ED50 for ip dosed albino CF1 mouse by 6 Hz psychomotor seizure test; assay type: functional
Summary of the method: (§3)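 Protective index calculated as TD50/ED50, with TD50 and ED50 taken from the same species and dosing route.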

[8] = test system: Mus musculus; assay: Anticonvulsant activity in albino CF1 mouse assessed as protection against maximal electroshock-induced seizures at 300 mg/kg, ip after 0.5 hrs; assay type: functional, organism-based; design: dose 300 mg/kg
Summary of the method: (§4)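 Mice dosed ip at 30, 100 or 300 mg/kg, then tested 0.5 h and 4 h after administration in the MES or scMet test. Protection was recorded as animals protected over animals tested. Neurotoxicity was recorded as motor impairment or sedation, as animals affected over animals tested.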

[9] = test system: Mus musculus; assay: Anticonvulsant activity in albino CF1 mouse assessed as protection against maximal electroshock-induced seizures at 300 mg/kg, ip after 4 hrs; assay type: functional, organism-based; design: dose 300 mg/kg; summary of the method: as §4
[10] = test system: Mus musculus; assay: Anticonvulsant activity in albino CF1 mouse assessed as protection against maximal electroshock-induced seizures at 100 mg/kg, ip after 0.5 hrs; assay type: functional, organism-based; design: dose 100 mg/kg; summary of the method: as §4
[11] = test system: Rattus norvegicus; assay: Anticonvulsant activity in Sprague-Dawley albino rat assessed as protection against maximal electroshock-induced seizures at 30 mg/kg, po after 2 hrs; assay type: functional, organism-based; design: dose 30 mg/kg
Summary of the method: (§5)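 Rats dosed orally. Anti-MES protection was scored as animals protected over animals tested at each time after dosing. Neurotoxicity was scored as motor impairment or sedation, as animals affected over animals tested.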

[12] = test system: Rattus norvegicus; assay: Neurotoxicity in pilocarpine-induced status epilepticus Sprague-Dawley albino rat model assessed as minimal motor impairment at 30 mg/kg, ip after 2 hrs by rotarod test; assay type: toxicity, organism-based; design: dose 30 mg/kg, route intraperitoneal; settings: in vivo; summary of the method: as §1
[13] = test system: Mus musculus; assay: Anticonvulsant activity in ip dosed albino CF1 mouse assessed as protection against subcutaneous metrazol-induced seizures; assay type: functional; summary of the method: as §2
[14] = test system: Mus musculus; assay: Anticonvulsant activity in albino CF1 mouse assessed as protection against maximal electroshock-induced seizures at 100 mg/kg, ip after 4 hrs; assay type: functional, organism-based; design: dose 100 mg/kg; summary of the method: as §4
[15] = test system: Rattus norvegicus; assay: Protective index, ratio of TD50 for po dosed Sprague-Dawley albino rat by rotarod test to ED50 for po dosed Sprague-Dawley albino rat by subcutaneous metrazol seizures test; assay type: functional; summary of the method: as §3
[16] = test system: Mus musculus; assay: Neurotoxicity in albino CF1 mouse assessed as minimal motor impairment at 100 mg/kg, ip after 4 hrs by rotarod test; assay type: toxicity, organism-based; design: dose 100 mg/kg, route intraperitoneal; settings: in vivo; summary of the method: as §4
[17] = test system: Mus musculus; assay: Anticonvulsant activity in ip dosed albino CF1 mouse assessed as protection against maximal electroshock-induced seizures; assay type: functional; summary of the method: as §2
[18] = test system: Rattus norvegicus; assay: Neurotoxicity in pilocarpine-induced status epilepticus Sprague-Dawley albino rat model assessed as minimal motor impairment at 100 mg/kg, ip after 4 hrs by rotarod test; assay type: toxicity, organism-based; design: dose 100 mg/kg, route intraperitoneal; settings: in vivo
[19] = test system: Rattus norvegicus; assay: Neurotoxicity in pilocarpine-induced status epilepticus Sprague-Dawley albino rat model assessed as minimal motor impairment at 100 mg/kg, ip after 1 hr by rotarod test; assay type: toxicity, organism-based; design: dose 100 mg/kg, route intraperitoneal; settings: in vivo
[20] = test system: Rattus norvegicus; assay: Neurotoxicity in pilocarpine-induced status epilepticus Sprague-Dawley albino rat model assessed as minimal motor impairment at 30 mg/kg, ip after 4 hrs by rotarod test; assay type: toxicity, organism-based; design: dose 30 mg/kg, route intraperitoneal; settings: in vivo; summary of the method: as §1
[21] = test system: Rattus norvegicus; assay: Anticonvulsant activity in Sprague-Dawley albino rat assessed as protection against maximal electroshock-induced seizures at 30 mg/kg, po after 1 hr; assay type: functional, organism-based; design: dose 30 mg/kg; summary of the method: as §5
[22] = test system: Mus musculus; assay: Anticonvulsant activity in albino CF1 mouse assessed as protection against subcutaneous metrazol-induced seizures at 30 mg/kg, ip after 4 hrs; assay type: functional, organism-based; design: dose 30 mg/kg; summary of the method: as §4
[23] = test system: Rattus norvegicus; assay: Neurotoxicity in pilocarpine-induced status epilepticus Sprague-Dawley albino rat model assessed as minimal motor impairment at 100 mg/kg, ip after 2 hrs by rotarod test; assay type: toxicity, organism-based; design: dose 100 mg/kg, route intraperitoneal; settings: in vivo
[24] = test system: Rattus norvegicus; assay: Protective index, ratio of TD50 for ip dosed Sprague-Dawley albino rat by rotarod test to ED50 for ip dosed Sprague-Dawley albino rat by maximal electroshock seizures test; assay type: functional; summary of the method: as §3
[25] = test system: Mus musculus; assay: Neurotoxicity in albino CF1 mouse assessed as minimal motor impairment at 300 mg/kg, ip after 0.5 hrs by rotarod test; assay type: toxicity, organism-based; design: dose 300 mg/kg, route intraperitoneal; settings: in vivo; summary of the method: as §4
[26] = test system: Rattus norvegicus; assay: Anticonvulsant activity in ip dosed Sprague-Dawley albino rat assessed as protection against subcutaneous metrazol-induced seizures; assay type: functional; summary of the method: as §2
[27] = test system: Rattus norvegicus; assay: Anticonvulsant activity in Sprague-Dawley albino rat assessed as protection against maximal electroshock-induced seizures at 30 mg/kg, po after 30 mins; assay type: functional, organism-based; design: dose 30 mg/kg; summary of the method: as §5
[28] = test system: Rattus norvegicus; assay: Neurotoxicity in pilocarpine-induced status epilepticus Sprague-Dawley albino rat model assessed as minimal motor impairment at 100 mg/kg, ip after 0.25 hr by rotarod test; assay type: toxicity, organism-based; design: dose 100 mg/kg, route intraperitoneal; settings: in vivo
[29] = test system: Rattus norvegicus; assay: Anticonvulsant activity in po dosed Sprague-Dawley albino rat assessed as protection against subcutaneous metrazol-induced seizures; assay type: functional; summary of the method: as §2
[30] = test system: Rattus norvegicus; assay: Ratio of ED50 for po dosed Sprague-Dawley albino rat to ED50 for ip dosed Sprague-Dawley albino rat by maximal electroshock-induced seizure test; assay type: functional
[31] = test system: Mus musculus; assay: Anticonvulsant activity in albino CF1 mouse assessed as protection against subcutaneous metrazol-induced seizures at 300 mg/kg, ip after 4 hrs; assay type: functional, organism-based; design: dose 300 mg/kg; summary of the method: as §4
[32] = test system: Mus musculus; assay: Anticonvulsant activity in albino CF1 mouse assessed as protection against subcutaneous metrazol-induced seizures at 30 mg/kg, ip after 0.5 hrs; assay type: functional, organism-based; design: dose 30 mg/kg; summary of the method: as §4
[33] = test system: Mus musculus; assay: Neurotoxicity in albino CF1 mouse assessed as minimal motor impairment at 30 mg/kg, ip after 0.5 hrs by rotarod test; assay type: toxicity, organism-based; design: dose 30 mg/kg, route intraperitoneal; settings: in vivo; summary of the method: as §4
[34] = test system: Mus musculus; assay: Protective index, ratio of TD50 for ip dosed albino CF1 mouse by rotarod test to ED50 for ip dosed albino CF1 mouse by subcutaneous metrazol seizures test; assay type: functional; summary of the method: as §3
[35] = Neurotoxicity in ip dosed Sprague-Dawley albino rat assessed as minimal motor impairment by rotarod test; assay type: toxicity, organism-based; settings: in vivo; summary of the method: as §2
[36] = test system: Mus musculus; assay: Neurotoxicity in albino CF1 mouse assessed as minimal motor impairment at 30 mg/kg, ip after 4 hrs by rotarod test; assay type: toxicity, organism-based; design: dose 30 mg/kg, route intraperitoneal; settings: in vivo; summary of the method: as §4
[37] = test system: Rattus norvegicus; assay: Neurotoxicity in pilocarpine-induced status epilepticus Sprague-Dawley albino rat model assessed as minimal motor impairment at 300 mg/kg, ip after 0.25 hr by rotarod test; assay type: toxicity, organism-based; design: dose 300 mg/kg, route intraperitoneal; settings: in vivo; summary of the method: as §1

CCC(COC(N)=O)C(C)C (racemic)
TD50 [1]: > 500 mg/kg
Activity [2]: Non-toxic
Activity [3]: Active
ED50 [4]: 33 mg/kg
Activity [5]: Non-toxic
TD50 [6]: 157 mg/kg
Ratio TD50/ED50 [7]: 4.4
Activity [8]: Active
Activity [9]: inactive
Activity [10]: inactive
Activity [11]: inactive
Activity [12]: Non-toxic
ED50 [13]: 120 mg/kg
Activity [14]: inactive
Ratio TD50/ED50 [15]: 14
Activity [16]: Non-toxic
ED50 [17]: 103 mg/kg
Activity [18]: Non-toxic
Activity [19]: Non-toxic
Activity [20]: Non-toxic
Activity [21]: inactive
Activity [22]: inactive
Activity [23]: Non-toxic
Ratio TD50/ED50 [24]: 3.6
Activity [25]: Toxic
ED50 [26]: 19 mg/kg
Activity [27]: inactive
Activity [28]: Toxic
ED50 [29]: 35 mg/kg
Ratio ED50 [30]: 4
Activity [31]: inactive
Activity [32]: inactive
Activity [33]: Non-toxic
Ratio TD50/ED50 [34]: 2.9
TD50 [35]: 58 mg/kg
Activity [36]: Non-toxic
Activity [37]: Toxic
